Results taken from ChEMBL document CHEMBL3784976 (J Med Chem, 2016).
Activity calls are given as the source filed them. No cut-off for these calls is given here.

Experiments:
[1] = target: Alpha-1A adrenergic receptor (Homo sapiens) (UniProt P35348); test: Displacement of [3H]prazosin from human recombinant adrenergic alpha1A expressed in CHO cells assessed as remaining radioligand binding at 10 uM after 60 mins by scintillation counting method relative to control; format: cell-based
[2] = target: Cytochrome P450 2D6 (Homo sapiens, UniProt P10635); test: Inhibition of CYP2D6 in human liver microsomes using dextromethorphan as substrate by LC-MS/MS analysis in presence of NADPH; format: ADME
[3] = Apparent intrinsic clearance in human liver microsomes; format: ADME; settings: read-out: CLH(app)
[4] = Ratio of fCmax in rat at 30 mg/kg, po to IC50 for rat TRPA1 expressed in tetracycline-inducible T-REx expression system transfected CHO cells by 45Ca2+ uptake assay
[5] = target: Transient receptor potential cation channel subfamily V member 1 (Rattus norvegicus) (UniProt O35433); test: Antagonist activity at rat TRPV1 assessed as inhibition of capsaicin-induced Ca2+ influx up to 10 uM preincubated for 2.5 mins followed by capsaicin addition measured for 1 min by luminescence assay
[6] = target: Melanocortin receptor 4 (Homo sapiens) (UniProt P32245); test: Displacement of [125I]NDP-a-MSH from human recombinant MC4 receptor expressed in CHO cells assessed as remaining radioligand binding at 10 uM after 120 mins by scintillation counting method relative to control; format: cell-based
Sequence of Melanocortin receptor 4 (Homo sapiens) (P32245 whole entry): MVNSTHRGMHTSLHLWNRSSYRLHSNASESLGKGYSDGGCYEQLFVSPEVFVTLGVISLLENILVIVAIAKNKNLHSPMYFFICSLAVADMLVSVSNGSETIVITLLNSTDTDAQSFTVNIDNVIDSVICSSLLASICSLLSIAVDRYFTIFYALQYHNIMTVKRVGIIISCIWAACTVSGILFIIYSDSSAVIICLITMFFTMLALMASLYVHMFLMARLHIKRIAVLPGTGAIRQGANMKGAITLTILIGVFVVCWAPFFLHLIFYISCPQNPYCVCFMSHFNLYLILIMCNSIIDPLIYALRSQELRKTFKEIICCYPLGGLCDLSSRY

[7] = target: Adenosine receptor A2a (Homo sapiens) (UniProt P29274); test: Displacement of [3H]CGS-21680 from human recombinant adenosine A2A receptor expressed in HEK293 cells assessed as remaining radioligand binding at 10 uM after 120 mins by scintillation counting method relative to control; format: cell-based
[8] = target: Sodium-dependent noradrenaline transporter (Homo sapiens) (UniProt P23975); test: Displacement of [3H]nisoxetine from human recombinant norepinephrine transporter expressed in CHO cells assessed as remaining radioligand binding at 10 uM after 120 mins by scintillation counting method relative to control; format: cell-based
Sequence of Sodium-dependent noradrenaline transporter (Homo sapiens) (P23975 whole entry): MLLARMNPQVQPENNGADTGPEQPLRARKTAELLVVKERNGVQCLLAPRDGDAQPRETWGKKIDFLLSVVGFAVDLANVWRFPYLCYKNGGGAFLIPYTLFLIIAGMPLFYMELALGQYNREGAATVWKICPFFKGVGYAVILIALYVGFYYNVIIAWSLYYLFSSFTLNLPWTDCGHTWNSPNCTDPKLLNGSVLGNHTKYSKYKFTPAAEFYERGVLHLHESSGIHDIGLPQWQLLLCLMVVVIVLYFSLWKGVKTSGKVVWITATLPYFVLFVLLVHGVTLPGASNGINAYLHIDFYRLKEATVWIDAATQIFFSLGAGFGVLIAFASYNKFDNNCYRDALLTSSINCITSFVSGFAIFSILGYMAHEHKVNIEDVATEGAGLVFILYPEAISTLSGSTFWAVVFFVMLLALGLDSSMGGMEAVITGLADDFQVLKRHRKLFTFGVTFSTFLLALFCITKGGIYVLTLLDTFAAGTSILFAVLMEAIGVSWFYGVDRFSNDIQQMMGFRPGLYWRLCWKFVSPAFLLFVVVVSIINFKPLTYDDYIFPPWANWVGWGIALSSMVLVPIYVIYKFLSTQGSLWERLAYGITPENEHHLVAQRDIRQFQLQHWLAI

[9] = target: Urotensin-2 receptor (Homo sapiens) (UniProt Q9UKP6); test: Displacement of [125I]urotensin-2 from human recombinant urotensin-2 receptor expressed in CHO cells assessed as remaining radioligand binding at 10 uM after 120 mins by scintillation counting method relative to control; format: cell-based
[10] = organism: Rattus norvegicus; test: Antagonist activity at rat TRPV3 assessed as inhibition of 2-APB-induced Ca2+ influx up to 10 uM preincubated for 2.5 mins followed by 2-APB addition measured for 1 min by luminescence assay
[11] = organism: Rattus norvegicus; test: Displacement of [35S]TBPS from GABA gated chloride channel in rat cerebral cortex assessed as remaining radioligand binding at 10 uM after 120 mins by scintillation counting method relative to control; format: tissue-based
[12] = Apparent intrinsic clearance in rat liver microsomes; format: ADME; settings: read-out: CLH(app)
[13] = system: Rattus norvegicus; test: Unbound clearance in rat at 0.5 mg/kg, iv as single dose; format: ADME, organism-based; settings: in vivo
Outline: (§1)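 Single intravenous dose of 0.5 mg/kg given to rats, formulated in 100% DMSO.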

[14] = target: T1, Transient receptor potential cation channel subfamily A member 1 (Rattus norvegicus, UniProt Q6RI86); test: (§2) Antagonist activity at rat TRPA1 expressed in tetracycline-inducible T-REx expression system transfected CHO cells assessed as inhibition of hypo osmolarity buffer-induced 45Ca2+ uptake preincubated for 10 mins followed by hypo osmolarity buffer addition measured after 3 mins by TopCount microplate scintillator counting method; format: cell-based
T1 sequence (Q6RI86 whole entry): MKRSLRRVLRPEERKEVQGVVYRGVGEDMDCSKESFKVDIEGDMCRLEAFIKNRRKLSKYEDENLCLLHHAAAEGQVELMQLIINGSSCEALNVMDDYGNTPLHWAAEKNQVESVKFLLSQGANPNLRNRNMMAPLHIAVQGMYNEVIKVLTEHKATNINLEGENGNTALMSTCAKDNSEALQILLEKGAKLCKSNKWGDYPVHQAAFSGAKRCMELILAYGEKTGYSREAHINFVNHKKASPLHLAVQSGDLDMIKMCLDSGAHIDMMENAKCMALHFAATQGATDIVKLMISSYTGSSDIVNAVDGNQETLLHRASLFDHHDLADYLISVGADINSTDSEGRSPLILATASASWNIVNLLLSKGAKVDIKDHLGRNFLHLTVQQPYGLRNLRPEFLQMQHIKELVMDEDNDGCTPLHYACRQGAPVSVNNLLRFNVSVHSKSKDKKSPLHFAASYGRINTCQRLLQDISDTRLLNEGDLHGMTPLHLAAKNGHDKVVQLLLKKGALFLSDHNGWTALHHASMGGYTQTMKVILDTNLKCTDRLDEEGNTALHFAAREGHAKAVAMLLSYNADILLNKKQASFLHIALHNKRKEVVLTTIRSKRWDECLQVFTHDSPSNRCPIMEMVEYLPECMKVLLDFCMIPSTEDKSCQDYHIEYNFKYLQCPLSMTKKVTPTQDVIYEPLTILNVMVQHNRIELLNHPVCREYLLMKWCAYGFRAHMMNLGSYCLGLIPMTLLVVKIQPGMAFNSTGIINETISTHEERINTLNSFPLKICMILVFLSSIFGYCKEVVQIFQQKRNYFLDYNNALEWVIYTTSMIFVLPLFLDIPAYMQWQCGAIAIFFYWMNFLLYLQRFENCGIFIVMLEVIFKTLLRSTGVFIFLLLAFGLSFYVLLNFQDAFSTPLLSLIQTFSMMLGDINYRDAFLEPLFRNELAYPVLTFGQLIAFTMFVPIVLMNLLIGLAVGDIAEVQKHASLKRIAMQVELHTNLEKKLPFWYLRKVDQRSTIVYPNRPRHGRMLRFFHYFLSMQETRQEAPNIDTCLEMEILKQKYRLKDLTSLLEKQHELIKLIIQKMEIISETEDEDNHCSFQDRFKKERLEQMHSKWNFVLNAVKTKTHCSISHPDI
Outline: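 Compound given 10 min at RT in Ham's F12/15 mM HEPES/0.1% BSA, final 2.0 nM–40 μM (1:3 steps); then hypo-osmolar buffer (final 100 mOsmol) with 45Ca2+ (final 10 μCi/mL), 3 min at RT. Cells washed three times in PBS/0.1 mg/mL BSA, then scintillation counted. Hypotonic uptake = 100%, 300 mOsmol/L buffer = 0%. POC fitted to a four-parameter curve for IC50.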

[15] = target: D(3) dopamine receptor (Homo sapiens) (UniProt P35462); test: Displacement of [3H]methyl-spiperone from human recombinant dopamine D3 receptor expressed in CHO cells assessed as remaining radioligand binding at 10 uM after 60 mins by scintillation counting method relative to control; format: cell-based
Sequence of D(3) dopamine receptor (Homo sapiens) (P35462 whole entry): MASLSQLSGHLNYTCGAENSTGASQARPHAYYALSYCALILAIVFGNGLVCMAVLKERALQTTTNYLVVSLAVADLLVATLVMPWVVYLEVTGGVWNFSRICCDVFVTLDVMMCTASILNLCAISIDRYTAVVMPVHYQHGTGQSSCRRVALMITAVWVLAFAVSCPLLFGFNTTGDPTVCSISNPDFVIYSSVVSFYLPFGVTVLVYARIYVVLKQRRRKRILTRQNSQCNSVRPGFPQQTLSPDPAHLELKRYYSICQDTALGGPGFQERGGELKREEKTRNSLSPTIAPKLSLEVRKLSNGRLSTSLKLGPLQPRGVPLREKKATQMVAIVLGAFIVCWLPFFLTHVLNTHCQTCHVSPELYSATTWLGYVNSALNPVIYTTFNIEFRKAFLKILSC

[16] = target: T2, Transient receptor potential cation channel subfamily A member 1 (Homo sapiens, UniProt O75762); test: Antagonist activity at human TRPA1 expressed in tetracycline-inducible T-REx expression system transfected CHO cells assessed as inhibition of AITC-induced Ca2+ influx preincubated for 2 mins followed by AITC addition measured for 2 mins by Fluo-4 dye based FLIPR assay; format: cell-based
T2 sequence (O75762 whole entry): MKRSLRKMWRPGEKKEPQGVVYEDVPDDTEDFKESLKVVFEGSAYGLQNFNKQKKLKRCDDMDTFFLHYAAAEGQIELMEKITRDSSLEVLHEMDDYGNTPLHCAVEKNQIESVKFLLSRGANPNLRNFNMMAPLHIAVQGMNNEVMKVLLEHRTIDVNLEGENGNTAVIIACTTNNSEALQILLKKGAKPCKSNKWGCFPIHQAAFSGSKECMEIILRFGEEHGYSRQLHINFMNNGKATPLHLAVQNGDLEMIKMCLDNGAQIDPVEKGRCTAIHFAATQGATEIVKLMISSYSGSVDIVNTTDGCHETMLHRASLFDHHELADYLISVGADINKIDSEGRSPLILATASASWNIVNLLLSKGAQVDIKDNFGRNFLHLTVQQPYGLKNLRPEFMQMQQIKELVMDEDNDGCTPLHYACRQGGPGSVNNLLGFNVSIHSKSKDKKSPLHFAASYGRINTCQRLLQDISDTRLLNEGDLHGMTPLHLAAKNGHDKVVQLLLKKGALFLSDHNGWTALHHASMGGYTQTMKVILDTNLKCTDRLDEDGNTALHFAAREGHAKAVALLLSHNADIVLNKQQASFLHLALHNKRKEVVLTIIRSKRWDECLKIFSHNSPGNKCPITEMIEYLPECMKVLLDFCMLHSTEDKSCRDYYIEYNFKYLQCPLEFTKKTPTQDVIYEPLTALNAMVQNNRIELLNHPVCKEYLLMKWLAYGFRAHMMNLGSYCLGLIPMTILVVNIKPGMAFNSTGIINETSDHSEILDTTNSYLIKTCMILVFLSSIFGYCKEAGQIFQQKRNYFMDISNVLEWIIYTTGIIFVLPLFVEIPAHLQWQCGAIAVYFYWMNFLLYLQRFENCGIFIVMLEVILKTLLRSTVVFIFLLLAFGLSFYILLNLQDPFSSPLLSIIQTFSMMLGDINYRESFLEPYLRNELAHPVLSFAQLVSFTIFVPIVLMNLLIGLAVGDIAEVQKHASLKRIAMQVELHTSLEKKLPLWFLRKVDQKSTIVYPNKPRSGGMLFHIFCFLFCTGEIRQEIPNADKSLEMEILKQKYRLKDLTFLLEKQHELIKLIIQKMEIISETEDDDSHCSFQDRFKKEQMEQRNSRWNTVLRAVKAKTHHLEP

[17] = Tmax in rat at 30 mg/kg, po; format: ADME, organism-based; settings: in vivo
Outline: (§3)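 Rats dosed orally at 30 mg/kg, or 10 mg/kg for one analogue, in 1% Tween 80/2% HPMC/97% water with methanesulfonic acid, pH 2.2.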

[18] = system: Rattus norvegicus; test: Binding affinity to TRPA1 in Harlan Sprague-Dawley rat model of AITC-induced flinching at 30 mg/kg, po in presence of AITC; format: functional, organism-based
[19] = target: Cholecystokinin receptor type A (Homo sapiens) (UniProt P32238); test: Displacement of [125I]CCK-8s from human recombinant CCK1 receptor expressed in CHO cells assessed as remaining radioligand binding at 10 uM after 60 mins by scintillation counting method relative to control; format: cell-based
Sequence of Cholecystokinin receptor type A (Homo sapiens) (P32238 whole entry): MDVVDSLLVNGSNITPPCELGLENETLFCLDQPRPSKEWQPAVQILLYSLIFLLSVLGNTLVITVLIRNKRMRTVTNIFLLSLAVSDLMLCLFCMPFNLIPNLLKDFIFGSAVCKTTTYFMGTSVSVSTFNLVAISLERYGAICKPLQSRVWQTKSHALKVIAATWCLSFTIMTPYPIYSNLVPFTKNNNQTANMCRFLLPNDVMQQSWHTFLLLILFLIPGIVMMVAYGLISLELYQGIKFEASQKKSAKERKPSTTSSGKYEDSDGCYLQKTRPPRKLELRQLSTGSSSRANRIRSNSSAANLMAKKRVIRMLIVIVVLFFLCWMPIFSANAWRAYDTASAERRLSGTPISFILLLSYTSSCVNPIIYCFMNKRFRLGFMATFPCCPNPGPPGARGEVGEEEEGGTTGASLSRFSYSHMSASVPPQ

[20] = target: Sodium channel protein type 9 subunit alpha (Mus musculus) (UniProt Q62205); test: Inhibition of Nav1.7 in mouse DRG neurons at 10 uM relative to control
[21] = target: T2, Transient receptor potential cation channel subfamily A member 1; test: Agonist activity at human TRPA1 expressed in tetracycline-inducible T-REx expression system transfected CHO cells by 45Ca2+ uptake assay; format: cell-based
[22] = target: 5-hydroxytryptamine receptor 2B (Homo sapiens) (UniProt P41595); test: Displacement of [3H]mesulergine from human recombinant 5HT2B receptor expressed in CHO cells assessed as remaining radioligand binding at 10 uM after 60 mins by scintillation counting method relative to control; format: cell-based
Sequence of 5-hydroxytryptamine receptor 2B (Homo sapiens) (P41595 whole entry): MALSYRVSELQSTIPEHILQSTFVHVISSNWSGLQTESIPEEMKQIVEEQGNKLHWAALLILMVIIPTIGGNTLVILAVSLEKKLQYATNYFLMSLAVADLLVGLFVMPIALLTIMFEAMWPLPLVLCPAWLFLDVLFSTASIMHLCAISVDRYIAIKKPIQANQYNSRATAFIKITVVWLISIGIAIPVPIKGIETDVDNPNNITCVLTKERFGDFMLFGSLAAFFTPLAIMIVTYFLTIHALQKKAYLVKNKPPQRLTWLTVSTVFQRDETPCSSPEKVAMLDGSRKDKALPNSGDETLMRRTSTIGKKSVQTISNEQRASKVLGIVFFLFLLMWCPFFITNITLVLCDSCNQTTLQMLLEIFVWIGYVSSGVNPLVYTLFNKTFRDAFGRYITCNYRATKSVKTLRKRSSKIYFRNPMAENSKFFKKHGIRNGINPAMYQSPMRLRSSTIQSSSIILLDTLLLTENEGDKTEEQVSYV

[23] = Half life in rat at 0.5 mg/kg, iv administered as single dose; format: ADME, organism-based; settings: in vivo; outline: as §1
[24] = Volume of distribution at steady state in rat at 0.5 mg/kg, iv as single dose; format: ADME, organism-based; settings: in vivo, read-out: Vdss; outline: as §1
[25] = Cmax in rat at 30 mg/kg, po; format: ADME, organism-based; design: dose 30 mg/kg, route oral; settings: in vivo
Outline: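 Rat oral PK at 30 mg/kg (10 mg/kg for one analogue) in 1% Tween 80/2% HPMC/97% water with methanesulfonic acid, pH 2.2.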

[26] = target: T1, Transient receptor potential cation channel subfamily A member 1; test: as §2, with “methylglyoxal-induced” for “hypo osmolarity buffer-induced”, “methylglyoxal” for “hypo osmolarity buffer”; format: cell-based
Outline: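 Compound given 10 min at RT in HBSS/1 mM HEPES/0.1 mg/mL BSA, final 2.0 nM–40 μM (1:3 steps); then methylglyoxal (final 2.74 mM) plus 45Ca2+ (final 10 μCi/mL) in Ham's F-12/15 mM HEPES/0.1% BSA, 3 min at RT. Cells washed three times, then scintillation counted. MG uptake = 100%, no-agonist buffer = 0%. Four-parameter fit gives IC50.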

[27] = Half life in rat at 30 mg/kg, po; format: ADME, organism-based; settings: in vivo; outline: as §3

Sequence of Alpha-1A adrenergic receptor (Homo sapiens) (P35348 whole entry): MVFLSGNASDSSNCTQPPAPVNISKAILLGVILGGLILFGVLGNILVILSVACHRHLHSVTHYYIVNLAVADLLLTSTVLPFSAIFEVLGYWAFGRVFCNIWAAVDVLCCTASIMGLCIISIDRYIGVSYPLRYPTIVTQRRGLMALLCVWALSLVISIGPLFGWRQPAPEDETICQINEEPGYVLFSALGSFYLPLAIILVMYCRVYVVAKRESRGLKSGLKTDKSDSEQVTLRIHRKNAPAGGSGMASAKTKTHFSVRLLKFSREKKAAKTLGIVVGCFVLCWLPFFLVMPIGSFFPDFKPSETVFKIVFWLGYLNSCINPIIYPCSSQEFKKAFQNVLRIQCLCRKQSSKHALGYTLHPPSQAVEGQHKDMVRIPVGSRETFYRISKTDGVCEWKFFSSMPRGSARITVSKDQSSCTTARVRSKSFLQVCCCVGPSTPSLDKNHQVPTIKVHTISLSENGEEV

## Cn1cnc2ncn(Cc3nc(CCc4ccc(Cl)cc4)no3)c(=O)c21
[1]
  Activity: > 77%
[2]
  IC50: > 27000 nM
[3]
  microsomal CLint: < 14 µL/min/mg
[4]
  Ratio: 31
[5]
  inhibition: inactive
[6]
  Activity: > 77%
[7]
  Activity: > 77%
[8]
  Activity: > 77%
[9]
  Activity: > 77%
[10]
  inhibition: inactive
[11]
  Activity: > 77%
[12]
  microsomal CLint: 41 µL/min/mg
[13]
  CL free: 150 mL/min/kg
[14]
  IC50: 10 nM
[15]
  Activity: > 77%
[16]
  IC50: 20 nM
[17]
  Tmax: 48 min
[18]
  Activity: Active
[19]
  Activity: > 77%
[20]
  inhibition: 10%
[21]
  EC50: > 40000 nM
[22]
  Activity: > 77%
[23]
  half-life: 36 min
[24]
  Vd: 1.7 L/kg
[25]
  Cmax: 7.5 µM
[26]
  IC50: 19 nM
[27]
  half-life: 168 min
